Screening results from PubChem BioAssay.
A selection: hits, their analogues and other compounds. The true share with any hit is near 4.2%.
SENP1 inh = blocks the human SENP1 SUMO protease catalytic domain. recombinant SENP1 catalytic domain, CyPet-SUMO1-YPet FRET cleavage. hit rate 0.21% among 360,000. Q9P0U3. inhibition, % at 10 µM;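 active = inhibition at least 30% at 10 µM, raw YFP signal under a set limit, fluorescence ratio 0.5 to 1.5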
Target sequence (Q9P0U3 419-644 limits assumed): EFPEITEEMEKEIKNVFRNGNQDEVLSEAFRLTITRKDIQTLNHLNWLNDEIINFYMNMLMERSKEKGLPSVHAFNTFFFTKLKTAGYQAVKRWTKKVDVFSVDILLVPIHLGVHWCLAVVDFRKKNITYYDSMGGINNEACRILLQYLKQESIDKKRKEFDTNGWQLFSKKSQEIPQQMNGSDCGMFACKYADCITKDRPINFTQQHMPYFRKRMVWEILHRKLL
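Test system: hSENP1 catalytic domain, recombinant; Amount: 20 pM final SENP1 enzyme; Medium: Tris pH 8 buffer plus EDTA, NaCl, BME, BSA, NP40, catalase; Schedule: 50 min enzyme reaction, room temperature, light-protected; Technique: FRET fluorescence in CFP and YFP emission channels; Controls: no-enzyme wells low, DMSO-plus-enzyme wells high control.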
M18AAP inhibitor = blocks P. falciparum M18 aspartyl aminopeptidase | recombinant PfM18AAP, H-Glu-NHMec fluorogenic cleavage | inhibition, % at 7.35 µM | hit rate 1.2% among 290,000 | AID 1822;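 active = inhibition above the campaign mean inhibition over all tested compounds plus 3 SD, cut at about 28% in these data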
CTSL1 counter = cathepsin L1 inhibition, PFM18AAP counter-screen | hit rate 0.49% among 300,000 | recombinant F. hepatica cathepsin L1, Z-Leu-Arg-MCA fluorescence | inhibition, % at 5.96 µM | AID 1906;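 active = inhibition above the mean of all tested compounds plus 3 SD, set per screening campaign, cut at about 17% in these data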
FXN GAA850 act = activators of GAA850 frataxin (FXN) promoter. hit rate 0.56% among 360,000. HEK293 lucGAA850 FXN promoter luciferase reporter, 24 h; percent of 10 µM SAHA response. AID 540364. activation, % at 6 µM;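 active = activation above the average of all compounds screened plus 3 SD, cutoff fixed separately per campaign, cut at about 7.5% in these data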
HDAC3 inhib = inhibitors of human histone deacetylase 3; recombinant HDAC3, fluorogenic peptide/trypsin coupled, fluorescence; inhibition, % at 8.3 µM; hit rate 0.15% among 320,000; AID 2718; in the data active = inhibition above about 26%, passing the limit was not always enough
AHR act = activators of human aryl hydrocarbon receptor; activation, % at 5 µM; hit rate 2.5% among 320,000; P35869; AHR-responsive luciferase reporter cells, luminescence; in the data active = activation above about 47%
Hits are given with their value.

What do the screens show for `Cn1c(=N)n(CC(=O)c2ccc(Br)cc2)c2ccccc21`?
SENP1 inh: inactive; CTSL1 counter: inactive; FXN GAA850 act: inactive; HDAC3 inhib: inactive; AHR act: 55

How did Cc1ccc(C(=O)CCS(=O)(=O)c2ccc(F)cc2)cc1 do in these assays?
SENP1 inh: inactive; M18AAP inhibitor: inactive; CTSL1 counter: 29.8; FXN GAA850 act: inactive; HDAC3 inhib: inactive; AHR act: inactive

What do the screens show for `COc1ccc(-c2n[nH]c(=S)n2/N=C/c2cccn2C)cc1`?
SENP1 inh: inactive; M18AAP inhibitor: inactive; CTSL1 counter: inactive; FXN GAA850 act: inactive; HDAC3 inhib: inconclusive; AHR act: 69.7

What do the screens show for `CCOC(=O)CN(C(=O)COC(=O)C1=NNC(=O)CC1)c1ccc(F)cc1`?
SENP1 inh: inactive; FXN GAA850 act: inactive; HDAC3 inhib: inactive; AHR act: inactive

How did CCOc1cc(N2CCOCC2)c(OCC)cc1NC(=O)CSc1n[nH]c(N)n1 do in these assays?
SENP1 inh: inactive; M18AAP inhibitor: inactive; CTSL1 counter: 21; FXN GAA850 act: inactive; HDAC3 inhib: inactive; AHR act: inactive

Results for Cc1cccc(OCc2nc3ccccc3n2C)c1 ?
SENP1 inh: inactive; M18AAP inhibitor: inactive; CTSL1 counter: inactive; FXN GAA850 act: inactive; HDAC3 inhib: inactive; AHR act: inactive

Results for CC(Sc1cccc[n+]1[O-])C(=O)NC1CCCCC1C (stereo unspecified) ?
SENP1 inh: inactive; FXN GAA850 act: inactive; HDAC3 inhib: inactive; AHR act: inactive

Results for CCN(CC)c1ccc(/C=N/Nc2nc3ccccc3[nH]2)c(O)c1 ?
SENP1 inh: inactive; M18AAP inhibitor: inactive; CTSL1 counter: inactive; FXN GAA850 act: inactive; HDAC3 inhib: inactive; AHR act: 51

How did O=c1nc(N/N=C/c2ccccn2)cn[nH]1 do in these assays?
SENP1 inh: inactive; M18AAP inhibitor: 49; CTSL1 counter: inactive; FXN GAA850 act: inactive; HDAC3 inhib: inactive; AHR act: inactive

What do the screens show for `COc1cc(-c2nc3ccc4ccccc4c3c3c2CCC3)ccc1O`?
SENP1 inh: inactive; M18AAP inhibitor: inactive; CTSL1 counter: inactive; FXN GAA850 act: inactive; HDAC3 inhib: inactive; AHR act: 71.6

How did CC1=C(C#N)C(=O)N(C2CCS(=O)(=O)C2)C(=O)/C1=C\c1ccc(C)o1 (stereo unspecified) do in these assays?
M18AAP inhibitor: 30; CTSL1 counter: inactive; HDAC3 inhib: inactive; AHR act: inactive

How did FC(F)(F)c1cccc(-c2nnc(-c3ccccc3)c(N3CCOCC3)n2)c1 do in these assays?
SENP1 inh: inactive; M18AAP inhibitor: inactive; CTSL1 counter: 17; FXN GAA850 act: inactive; HDAC3 inhib: inactive; AHR act: inactive

What do the screens show for `O=C(OCCc1cc2ccccc2c(=O)o1)c1ccccc1C(F)(F)F`?
SENP1 inh: inactive; FXN GAA850 act: inactive; HDAC3 inhib: inactive; AHR act: inactive

Results for Cc1ccc(S(=O)(=O)NNC(=O)c2cc3cc4ccccc4nc3s2)cc1 ?
SENP1 inh: inactive; M18AAP inhibitor: inactive; CTSL1 counter: inactive; FXN GAA850 act: inactive; HDAC3 inhib: inactive; AHR act: inactive

Results for Cc1ccc(NC(=O)C2CCCN(S(=O)(=O)c3c(C)noc3/C=C/N(C)C)C2)cc1F (stereo unspecified) ?
SENP1 inh: inactive; M18AAP inhibitor: inactive; CTSL1 counter: 16.7; FXN GAA850 act: inactive; HDAC3 inhib: inactive; AHR act: inactive

Results for CCOC(=O)N1CCC(=NNc2nc3ccccc3s2)CC1 ?
SENP1 inh: inactive; M18AAP inhibitor: 29; CTSL1 counter: inactive; FXN GAA850 act: inactive; HDAC3 inhib: inactive; AHR act: inactive
